The list is not random: actives were taken first. Their share in the collection is about 2.5%.
NTR1 agonist: NTR1 (human) agonism; P30989; NTR1-U2OS beta-arrestin-GFP spot imaging, agonist mode; activation, % at 20 µM; 330,000 compounds, 0.17% hits;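 active means activation at or above 40% of the spot to cytoplasm intensity ratio, with at least 20 cells analyzed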;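 further: 0% = DMSO without peptide and 100% = 100 nM NTR1 peptide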
Target sequence (P30989 whole entry, looked up): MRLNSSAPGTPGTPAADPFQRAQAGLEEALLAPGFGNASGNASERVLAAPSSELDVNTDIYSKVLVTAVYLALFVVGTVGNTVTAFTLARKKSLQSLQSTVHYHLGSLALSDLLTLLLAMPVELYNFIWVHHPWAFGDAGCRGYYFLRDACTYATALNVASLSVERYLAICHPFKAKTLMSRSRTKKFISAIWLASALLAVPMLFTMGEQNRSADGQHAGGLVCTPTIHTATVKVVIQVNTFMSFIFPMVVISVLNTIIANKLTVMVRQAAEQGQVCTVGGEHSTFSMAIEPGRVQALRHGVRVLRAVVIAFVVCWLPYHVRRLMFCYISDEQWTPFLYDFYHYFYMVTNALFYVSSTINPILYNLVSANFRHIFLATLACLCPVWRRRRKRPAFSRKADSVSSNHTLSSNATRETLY
MC4R ag barr: human MC4R agonism via beta-arrestin; P32245; activation, % at 8.9 µM; 360,000 compounds, 0.98% hits; U2OS MC4R beta-arrestin complementation, luminescence; percent of melanotan II response, DMSO zero; AID 540308;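 active means activation above a per-plate cutoff, the mean activation of sample wells on that plate plus 3 SD, cut at about 8% in these data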
PG9 Ab binder: small molecules binding HIV-1 gp120 antibody PG9 | TR-FRET gp120-PG9 antibody binding | inhibition, % at 6.7 µM | 360,000 compounds, 0.43% hits; in the data active means inhibition above about 8.5%
NR1D1 modulator: modulators of human Rev-erb alpha DNA binding; P20393; activity, % at 10 µM; AID 1259318; 370,000 compounds, 0.79% hits; Rev-erbα–FITC-DNA binding, fluorescence polarization, 90 min;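 active means activity above about 14%, limit read from the data; passing the limit was not always enough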;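 further: 0% = DMSO wells with 35 nM protein and 100% = DMSO wells with 750 nM protein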
MC4R antag cAMP: antagonists of human melanocortin 4 receptor (MC4R); P32245; MC4R-expressing cells, MTII-stimulated cAMP, LANCE TR-FRET; inhibition, % at 6.5 µM; 360,000 compounds, 0.48% hits; AID 540295;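 active means inhibition above its plate's cutoff, the mean of tested wells on that plate plus 3 SD, cut at about 29% in these data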;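 further: 0% = Melanotan II alone and 100% = Melanotan II plus saturating MCL0020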
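Material: human MC4R-expressing U2OS cells. Probe or stimulus: Melanotan II challenge. Dosing: 6.5 µM single dose. Times: 30-min compound, 1-h challenge, 1-h detection, room temperature. Technique: TR-FRET with Eu-cAMP and labeled anti-cAMP, 671 nm. Replication: singlicate.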
NR1D1 mod conf: confirmation of modulators of human Rev-erb alpha DNA binding. Rev-erb alpha FITC-DNA binding, fluorescence polarization, 90 min. 3,000 compounds, 61% hits. activation, % at 25 µM. AID 1259319. shares compounds with NR1D1 modulator;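 active means activation at or above a set limit, or at least 3 SD above the negative control mean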;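 further: 0% = 35 nM protein with DMSO and 100% = 750 nM protein high control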
RORg DNA counter: affects RORgamma DNA binding in a Rev-erb alpha counter-screen | purified RORgamma protein-FITC-DNA binding, fluorescence polarization | 910 compounds, 8% hits | IC50, µM | shares compounds with NR1D1 modulator;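 active means Compounds whose fitted half-maximal concentration for disrupting protein-DNA binding is below 10 micromolar; the record names Rev-erb in its text, so the target is in doubt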
* = called active by the depositor.

`O=C(Nc1nc2ccccc2n1Cc1ccc(Cl)cc1)c1ccco1` gave NTR1 agonist 12, MC4R ag barr 3, PG9 Ab binder -1, NR1D1 modulator 28*, MC4R antag cAMP -14 and NR1D1 mod conf 7.
For O=C(NCc1ccccn1)Nc1cc(Cl)cc(Cl)c1 the results were NTR1 agonist 1, MC4R ag barr -1, PG9 Ab binder -2, NR1D1 modulator 0 and MC4R antag cAMP 3.
For COc1ccc(N2C(=O)c3cccc4cccc(c34)C2=O)cc1 the results were NTR1 agonist 2, MC4R ag barr -1, PG9 Ab binder -1, NR1D1 modulator 28*, MC4R antag cAMP 12 and NR1D1 mod conf 26*.
COC(=O)c1ccc2c(=O)n3c(nc2c1)SCC(c1ccccc1)=N3 was read as NTR1 agonist 5, MC4R ag barr -1, PG9 Ab binder 0, NR1D1 modulator 80*, MC4R antag cAMP 2 and NR1D1 mod conf 4.
CCN(CC)S(=O)(=O)c1ccc2[nH]cc(C(=O)NCCN3CCCCC3C)c(=O)c2c1 (stereo not drawn) was read as NTR1 agonist 2, MC4R ag barr 1, PG9 Ab binder -1, NR1D1 modulator -4 and MC4R antag cAMP -5.
COc1ccc(C(=O)OCC(=O)Nc2nc3c(F)c(F)c(F)cc3s2)cc1OC was read as NTR1 agonist -1, MC4R ag barr -2, PG9 Ab binder 1, NR1D1 modulator 20*, MC4R antag cAMP 12 and NR1D1 mod conf 3.
`CCOC(=O)Cc1csc(NC(=O)COc2ccc(N(C)S(=O)(=O)c3ccc(C)cc3)cc2)n1` gave NTR1 agonist 1, MC4R ag barr -1, PG9 Ab binder 2, NR1D1 modulator 8 and MC4R antag cAMP 9.
O=C(OCc1cn(Cc2cccc(Cl)c2)nn1)N1CCOCC1 was read as NR1D1 modulator 1.
`CN(CC(=O)Nc1ccccc1C(F)(F)F)C(=O)CCc1nc2sc3c(c2c(=O)[nH]1)CCCC3` gave NTR1 agonist -1, MC4R ag barr -2, PG9 Ab binder 5, NR1D1 modulator 30*, MC4R antag cAMP 10 and NR1D1 mod conf 22*.
`O=C(CCc1ccccc1)N[C@H]1[C@@H](OC(=O)c2ccc([N+](=O)[O-])cc2)CCC[C@]12C(=O)N(Cc1ccccc1)c1ccccc12` gave NR1D1 modulator 4.
Screening Clc1ccc(-c2nc3ccc(Br)cn3c2Cc2cccc(Cl)c2)cc1 returned PG9 Ab binder 5, NR1D1 modulator 25* and NR1D1 mod conf 19*.
Screening CN1OC[C@@H]2CN[C@H](c3ccc(N4CCCCC4)cc3)C[C@@H]21 returned PG9 Ab binder -1 and NR1D1 modulator -4.
CCN(CC)S(=O)(=O)c1ccc(N2CCCCC2)c(NC(=O)C2CSC3(C)CCC(=O)N23)c1 (stereo not drawn) was read as MC4R ag barr -2, PG9 Ab binder 0, NR1D1 modulator 31*, MC4R antag cAMP 1, NR1D1 mod conf 47* and RORg DNA counter >40.
`COc1ccccc1CN1CC(C(=O)NCc2nccn2C)CCC1=O` (stereo not drawn) gave NTR1 agonist 0, MC4R ag barr -2, PG9 Ab binder -2, NR1D1 modulator 20*, MC4R antag cAMP 4 and NR1D1 mod conf 4.
COc1ccc(OC)c2c1sc(=NC(=O)C1CCCCC1)n2C was read as NTR1 agonist 4, MC4R ag barr -1, PG9 Ab binder 1, NR1D1 modulator 44*, MC4R antag cAMP 0 and NR1D1 mod conf -15.
Screening COc1ccc(-c2cc(C(F)F)n3ncc(C(=O)NCC4CCCO4)c3n2)cc1 (stereo not drawn) returned NTR1 agonist 8, MC4R ag barr 0, PG9 Ab binder 3, NR1D1 modulator 36*, MC4R antag cAMP 2 and NR1D1 mod conf 15.
Screening COc1ccc(CCNC(=O)CSc2cn(Cc3cccc(C)c3)c3ccccc23)cc1OC returned NTR1 agonist 2, MC4R ag barr 0, PG9 Ab binder -1, NR1D1 modulator -8 and MC4R antag cAMP 13.
Screening O=C(Cn1c(=O)c(=O)n(Cc2ccccc2)c2ccc(Cl)cc21)Nc1cccc(F)c1 returned NTR1 agonist 2, MC4R ag barr -2, PG9 Ab binder 5, NR1D1 modulator 44*, MC4R antag cAMP 8 and NR1D1 mod conf 24*.
`CCCC(=O)N1CCC[C@]2(CC[C@H](CCC#N)O2)C1` gave NR1D1 modulator 3.
Screening Cc1ccc(C(c2sc3nc(C)nn3c2O)N2CCN(CCO)CC2)cc1 (stereo not drawn) returned NTR1 agonist 9, MC4R ag barr -1, PG9 Ab binder 1, NR1D1 modulator 17*, MC4R antag cAMP 8 and NR1D1 mod conf 6.
For O=S1(=O)c2ccc(Br)cc2OCCC2CCCCN21 (stereo not drawn) the results were PG9 Ab binder 0 and NR1D1 modulator -4.
For CCC1CCc2sc(C(=O)Nc3cc(S(=O)(=O)N4CCOCC4)ccc3OC)cc2C1 (stereo not drawn) the results were NR1D1 modulator -13.
COC(=O)C1=C(C)N(Cc2ccccc2C(F)(F)F)C(=NCc2cccc(C(F)(F)F)c2)NC1c1ccc(F)cc1 (stereo not drawn) was read as PG9 Ab binder 1 and NR1D1 modulator -7.
For CC(C)CNC(=O)OCc1cn(Cc2cc(F)cc(F)c2)nn1 the results were NR1D1 modulator 5.
For N#Cc1cccc(Cn2ccc3ccc(-c4ccc5ccn(Cc6cccc(C#N)c6)c5c4)cc32)c1 the results were NR1D1 modulator 59*, NR1D1 mod conf 38* and RORg DNA counter 2.5*.
COc1cccc(-c2nc3sc4c(c3c(=O)[nH]2)CCCCC4)c1 was read as NTR1 agonist 12, MC4R ag barr -3, PG9 Ab binder -1, NR1D1 modulator 26*, MC4R antag cAMP 11 and NR1D1 mod conf 2.
Screening CC(C)c1[nH]nc2c1C(c1ccc3c(c1)OCO3)NC2=O (stereo not drawn) returned PG9 Ab binder 0, NR1D1 modulator 22* and NR1D1 mod conf -5.
Screening COc1ccc2c(c1)c(=O)oc1c(C)c(OCC(=O)N3CCc4ccccc4C3)ccc12 returned NTR1 agonist 15, MC4R ag barr -2, PG9 Ab binder 1, NR1D1 modulator 20*, MC4R antag cAMP 16 and NR1D1 mod conf -10.
Screening COC(=O)C1=C(C)N(C)C(=NCc2ccc3c(c2)OCO3)NC1c1ccc(Cl)cc1 (stereo not drawn) returned PG9 Ab binder -1 and NR1D1 modulator -2.

High-throughput results as filed in PubChem BioAssay.
